Test results from ChEMBL document CHEMBL1153887, “Cyclocondensation reaction of heterocyclic carbonyl compounds. Part XIII: synthesis and cytotoxic activity of some 3,7-diaryl-5-(3,4,5-trimethoxyphenyl)pyrazolo[4,3-e][1,2,4]triazines” (Eur J Med Chem, 2009).

Assays:
A549 = experiment: Cytotoxicity against human A549 cells after 72 hrs by MTT assay; format: functional, cell-based; conditions: A549, 72 h
K562 [1] = experiment: Cytotoxicity against human K562 cells after 72 hrs by MTT assay; format: functional, cell-based; conditions: K562, 72 h
CCRF-CEM [2] = experiment: Cytotoxicity against human CEM cells after 72 hrs by MTT assay; format: cell-based
CCRF-CEM [3] = experiment: Cytotoxicity against human daunorubicin-resistant CEM cells after 72 hrs by MTT assay; format: cell-based
Summary of the method: (§1)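 Cells seeded at 2500–30,000 cells/well and left 24 h at 37 °C, 5% CO₂, then fourfold dilution series in duplicate for 72 h. MTT for 4 h, formazan dissolved in 10% SDS (pH 5.5), OD read at 540 nm against controls. Mean of three independent experiments.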

K562 [4] = experiment: Cytotoxicity against human paclitaxel-resistant K562 cells after 72 hrs by MTT assay; format: functional, cell-based; conditions: K562, 72 h; summary of the method: as §1

| SMILES | IC50 (A549) | IC50 (K562 [1]) | IC50 (CCRF-CEM [2]) | IC50 (CCRF-CEM [3]) | IC50 (K562 [4]) |
| --- | --- | --- | --- | --- | --- |
| COc1cc(/C(=N\Nc2ccc(Cl)cc2)c2nc(-c3ccc(Cl)cc3)n[nH]c2=O)cc(OC)c1OC | 3.81 µM | 10.2 µM | 7.67 µM | 37.7 µM | 12.5 µM |
| COc1ccc(N/N=C(\c2cc(OC)c(OC)c(OC)c2)c2nc(-c3ccccc3)n[nH]c2=O)cc1 | 3.06 µM | 6.27 µM | 4.16 µM | 9.46 µM | 11 µM |
| COc1cc(-c2nn(-c3ccc(Cl)cc3)c3nnc(-c4ccc(Cl)cc4)nc23)cc(OC)c1OC | 155 µM | 190 µM | 68.9 µM | 126 µM | 222 µM |
| COc1ccc(-c2nnc3c(n2)c(-c2cc(OC)c(OC)c(OC)c2)nn3-c2ccc(OC)cc2)cc1 | 113 µM | 186 µM | 124 µM | 118 µM | 229 µM |
| COc1cccc(N/N=C(\c2cc(OC)c(OC)c(OC)c2)c2nc(-c3cc(OC)c(OC)c(OC)c3)n[nH]c2=O)c1 | 3.38 µM | 112 µM | 7.83 µM | 140 µM | 22.1 µM |
| COc1ccc(-n2nc(-c3cc(OC)c(OC)c(OC)c3)c3nc(-c4ccccc4)nnc32)cc1 | 39 µM | 84.4 µM | 117 µM | 100 µM | 150 µM |
| COc1cccc(N/N=C(\c2cc(OC)c(OC)c(OC)c2)c2nc(-c3ccccc3)n[nH]c2=O)c1 | 8.3 µM | 12.7 µM | 8.6 µM | 19.3 µM | 13.7 µM |
| COc1ccc(-c2n[nH]c(=O)c(Cc3cc(OC)c(OC)c(OC)c3)n2)cc1 | 9.31 µM | 3.07 µM | 3.15 µM | 13.3 µM | 19.9 µM |
| COc1ccc(-c2nnc3c(n2)c(-c2cc(OC)c(OC)c(OC)c2)nn3-c2ccccc2)cc1 | 78.8 µM | 166 µM | 114 µM | 114 µM | 203 µM |
| COc1cccc(-n2nc(-c3cc(OC)c(OC)c(OC)c3)c3nc(-c4ccccc4)nnc32)c1 | 0.61 µM | 117 µM | 8.41 µM | 99.3 µM | 159 µM |
| COc1cccc(N/N=C(\c2cc(OC)c(OC)c(OC)c2)c2nc(-c3ccc(Cl)cc3)n[nH]c2=O)c1 | 8.32 µM | 41.8 µM | 11.5 µM | 133 µM | 26.3 µM |
| COc1ccc(N/N=C(\c2cc(OC)c(OC)c(OC)c2)c2nc(-c3ccc(Cl)cc3)n[nH]c2=O)cc1 | 2.34 µM | 7.5 µM | 9.49 µM | 9.16 µM | 8.33 µM |
| COc1ccc(-c2nnc3c(n2)c(-c2cc(OC)c(OC)c(OC)c2)nn3-c2ccc(Cl)cc2)cc1 | 113 µM | 203 µM | 115 µM | 118 µM | 232 µM |
| COc1ccc(-c2n[nH]c(=O)c(/C(=N/Nc3ccccc3)c3cc(OC)c(OC)c(OC)c3)n2)cc1 | 23.7 µM | 18.4 µM | 9.81 µM | 39.8 µM | 31.8 µM |
| COc1ccc(-c2n[nH]c(=O)c(/C(=N/Nc3cccc(OC)c3)c3cc(OC)c(OC)c(OC)c3)n2)cc1 | 250 µM | 162 µM | 68.7 µM | 132 µM | 250 µM |
| COc1cc(Cc2nc(-c3ccccc3)n[nH]c2=O)cc(OC)c1OC | 3.46 µM | 1.17 µM | 2.71 µM | 3.21 µM | 3.88 µM |
| COc1cc(Cc2nc(-c3ccc(Cl)cc3)n[nH]c2=O)cc(OC)c1OC | 15.8 µM | 9.63 µM | 12.9 µM | 14.6 µM | 24.7 µM |
| COc1ccc(N/N=C(\c2cc(OC)c(OC)c(OC)c2)c2nc(-c3cc(OC)c(OC)c(OC)c3)n[nH]c2=O)cc1 | 3.39 µM | 18.7 µM | 5.71 µM | 34.6 µM | 8.91 µM |
| COc1cc(N/N=C(\c2cc(OC)c(OC)c(OC)c2)c2nc(-c3cc(OC)c(OC)c(OC)c3)n[nH]c2=O)cc(OC)c1OC | 162 µM | 94.3 µM | 53.8 µM | 158 µM | 118 µM |
| COc1cc(-c2nn(-c3ccc(Cl)cc3)c3nnc(-c4ccccc4)nc23)cc(OC)c1OC | 57.3 µM | 250 µM | 150 µM | 156 µM | 173 µM |

| SMILES | IC50 (A549) | IC50 (K562 [1]) | IC50 (CCRF-CEM [2]) | IC50 (CCRF-CEM [3]) | IC50 (K562 [4]) |
| --- | --- | --- | --- | --- | --- |
| COc1ccc(-c2n[nH]c(=O)c(/C(=N/Nc3ccc(Cl)cc3)c3cc(OC)c(OC)c(OC)c3)n2)cc1 | 18.5 µM | 41.3 µM | 20.2 µM | 50.1 µM | 238 µM |
| COc1cc(/C(=N\Nc2ccccc2)c2nc(-c3ccccc3)n[nH]c2=O)cc(OC)c1OC | 7.14 µM | 11.5 µM | 10.6 µM | 18.2 µM | 19.3 µM |
| COc1cc(/C=C(/NC(=O)c2cc(OC)c(OC)c(OC)c2)C(=O)NN)cc(OC)c1OC | 103 µM | 160 µM | 123 µM | 126 µM | 153 µM |
| COc1cc(/C(=N\Nc2ccc(Cl)cc2)c2nc(-c3ccccc3)n[nH]c2=O)cc(OC)c1OC | 8.55 µM | 12 µM | 25.1 µM | 46.8 µM | 38.4 µM |
| COc1cccc(-n2nc(-c3cc(OC)c(OC)c(OC)c3)c3nc(-c4cc(OC)c(OC)c(OC)c4)nnc32)c1 | 163 µM | 164 µM | 48.3 µM | 109 µM | 141 µM |
| COc1cc(Cc2nc(-c3cc(OC)c(OC)c(OC)c3)n[nH]c2=O)cc(OC)c1OC | 117 µM | 82.1 µM | 38.4 µM | 129 µM | 138 µM |
| COc1ccc(-c2n[nH]c(=O)c(/C(=N/Nc3ccccc3OC)c3cc(OC)c(OC)c(OC)c3)n2)cc1 | 250 µM | 148 µM | 54.6 µM | 141 µM | 250 µM |
| COc1cc(/C=C(/NC(=O)c2ccccc2)C(=O)NN)cc(OC)c1OC | 164 µM | 162 µM | 124 µM | 121 µM | 162 µM |
| COc1ccc(-c2nnc3c(n2)c(-c2cc(OC)c(OC)c(OC)c2)nn3-c2ccccc2OC)cc1 | 6.58 µM | 178 µM | 105 µM | 119 µM | 155 µM |
| COc1ccc(C(=O)N/C(=C/c2cc(OC)c(OC)c(OC)c2)C(=O)NN)cc1 | 134 µM | 172 µM | 144 µM | 147 µM | 167 µM |
| COc1cccc(-n2nc(-c3cc(OC)c(OC)c(OC)c3)c3nc(-c4ccc(Cl)cc4)nnc32)c1 | 2.86 µM | 192 µM | 54.7 µM | 108 µM | 219 µM |
| COc1cc(/C(=N\Nc2ccccc2)c2nc(-c3ccc(Cl)cc3)n[nH]c2=O)cc(OC)c1OC | 22.1 µM | 17.5 µM | 10.8 µM | 37.7 µM | 33.1 µM |
| COc1ccc(-n2nc(-c3cc(OC)c(OC)c(OC)c3)c3nc(-c4cc(OC)c(OC)c(OC)c4)nnc32)cc1 | 75.6 µM | 66.2 µM | 36.9 µM | 118 µM | 161 µM |
| COc1cc(-c2nnc3c(n2)c(-c2cc(OC)c(OC)c(OC)c2)nn3-c2cc(OC)c(OC)c(OC)c2)cc(OC)c1OC | 194 µM | 241 µM | 246 µM | 201 µM | 250 µM |
| COc1ccc(-c2nnc3c(n2)c(-c2cc(OC)c(OC)c(OC)c2)nn3-c2cccc(OC)c2)cc1 | 124 µM | 115 µM | 54.5 µM | 184 µM | 174 µM |
| COc1cc(-c2nn(-c3ccccc3)c3nnc(-c4ccc(Cl)cc4)nc23)cc(OC)c1OC | 130 µM | 220 µM | 11.6 µM | 113 µM | 225 µM |
| COc1cc(-c2nn(-c3ccccc3)c3nnc(-c4ccccc4)nc23)cc(OC)c1OC | 86.6 µM | 169 µM | 109 µM | 108 µM | 216 µM |
| COc1cc(/C=C(/NC(=O)c2ccc(Cl)cc2)C(=O)NN)cc(OC)c1OC | 161 µM | 166 µM | 134 µM | 130 µM | 174 µM |
| COc1ccccc1-n1nc(-c2cc(OC)c(OC)c(OC)c2)c2nc(-c3cc(OC)c(OC)c(OC)c3)nnc21 | 15 µM | 182 µM | 126 µM | 125 µM | 156 µM |
| COc1ccc(-n2nc(-c3cc(OC)c(OC)c(OC)c3)c3nc(-c4ccc(Cl)cc4)nnc32)cc1 | 113 µM | 248 µM | 226 µM | 139 µM | 250 µM |
